In ChEMBL document CHEMBL1123593, “2,4-diamino-6,7-dimethoxyquinazolines. 1. 2-[4-(1,4-benzodioxan-2-ylcarbonyl)piperazin-1-yl] derivatives as alpha 1-adrenoceptor antagonists and antihypertensive agents” (J Med Chem, 1987):
Activity calls are given as the source filed them. No cut-off for these calls is given here.

The compounds below were run on Rattus norvegicus (assay: Percent reduction in blood pressure in spontaneously hypertensive rats (SHR) at peroral dose of 5 mg/kg was determined after 1 hr). Settings: route oral.
Format: functional
Procedure, shortened: (§1)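 Single oral gavage dose of 5 mg/kg to groups of six spontaneously hypertensive rats, all with starting systolic pressure above 175 mmHg. Rats were warmed at 33 °C for 20–30 min before readings. Systolic pressure was taken by tail cuff with a variable capacitance transducer, predose and at 1, 2, 4 and 6 h. Percent reduction from predose is given. Saline-dosed controls (n = 10) were run.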
`COc1cc2nc(N3CCN(C(=O)C4COc5cccc(C)c5O4)CC3)nc(N)c2cc1OC` (configuration not stated) was tested, and the Reduction was 16%.
`COc1cc2nc(N3CCN(C(=O)C4COc5ccccc5O4)C(C)C3)nc(N)c2cc1OC` (configuration not stated) gave a Reduction of 18%.
For `COc1cc2nc(N3CCN(C(=O)C4(C)COc5ccccc5O4)CC3)nc(N)c2cc1OC` (configuration not stated), the Reduction was 8%.
`COc1cc2nc(N3CCN(C(=O)C4COc5cc(C)c(C)cc5O4)CC3)nc(N)c2cc1OC` (configuration not stated) gave a Reduction of 14%.
Work on `COc1cc2nc(N3CCN(C(=O)C4COc5cccc(C(C)C)c5O4)CC3)nc(N)c2cc1OC` (configuration not stated) yielded a Reduction of 6%.
Work on `COc1cc2nc(N3CCN(C(=O)C4COc5cccc(OC)c5O4)CC3)nc(N)c2cc1OC` (configuration not stated) yielded a Reduction of 14%.
In the case of `COc1cc2nc(N3CCN(C(=O)C4COc5cc(Cl)c(Cl)cc5O4)CC3)nc(N)c2cc1OC` (configuration not stated), the Reduction is reported as 6%.
For `COc1cc2nc(N3CCN(C(=O)c4ccco4)CC3)nc(N)c2cc1OC` [PRAZOSIN], the Reduction was 33%.
`COc1cc2nc(N3CCN(C(=O)C4COc5ccc(S(=O)(=O)N(C)C)cc5O4)CC3)nc(N)c2cc1OC` (configuration not stated) was tested, and the Reduction was 10%.
`COc1cc2nc(N3CCN(C(=O)C4COc5ccc(C(C)=O)cc5O4)CC3)nc(N)c2cc1OC` (configuration not stated) gave a Reduction of 19%.
`COc1ccc2c(c1)OCC(C(=O)N1CCN(c3nc(N)c4cc(OC)c(OC)cc4n3)CC1)O2` (configuration not stated) was tested, and the Reduction was 34%.
In the case of `COc1cc2nc(N3CCN(C(=O)C4COc5cc(Cl)ccc5O4)CC3)nc(N)c2cc1OC` (configuration not stated), the Reduction is reported as 27%.

What follows are compounds tested against T1, Adrenergic receptor alpha-1 (Homo sapiens) (UniProt P35348+P25100+P35368) (assay: Antagonist activity against post junctional alpha-1 adrenergic receptor was measured by Kerbs super fused rabbit pulmonary artery preparations labeled with [3H]- norepinephrine.). Settings: Oryctolagus cuniculus; target entry is the homologue from another species.
Format: functional
Procedure, shortened: (§2)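 Rabbit pulmonary artery superfused in Krebs after [3H]-noradrenaline labelling, with transmural electrical stimulation (3 Hz, 0.05 h). Postjunctional response was read as contraction on an isometric transducer. Percent antagonism was plotted against compound concentration. EC40-post, the concentration giving 40% reduction of contractile response, was read from the graph. Values are averaged from two experiments, six for some.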
In the case of `COc1cc2nc(N3CCN(C(=O)C4COc5cccc(C)c5O4)CC3)nc(N)c2cc1OC` (configuration not stated), the EC40 is reported as 26 nM.
With `COc1cc2nc(N3CCN(C(=O)c4ccco4)CC3)nc(N)c2cc1OC` [PRAZOSIN] the EC40 was 4.5 nM.

Each compound was assayed against T1, Adrenergic receptor alpha-1 (Homo sapiens) (assay: Antagonist activity against post junctional Alpha-1 adrenergic receptor was measured by Kerbs super fused rabbit pulmonary artery preparations labeled with [3H]- norepinephrine.). Settings: Oryctolagus cuniculus, target entry is the homologue from another species.
Format: functional, tissue-based
Procedure, shortened: as §2
In the case of `COc1ccc2c(c1)OCC(C(=O)N1CCN(c3nc(N)c4cc(OC)c(OC)cc4n3)CC1)O2` (configuration not stated), the EC40 is reported as 10 nM.

These compounds were tested on Rattus norvegicus (assay: Percent reduction in blood pressure in spontaneously hypertensive rats (SHR) at peroral dose of 5 mg/kg was determined after 6 hr). Settings: route oral.
Format: functional
Procedure, shortened: as §1
With `COc1cc2nc(N3CCN(C(=O)C4COc5cccc(C)c5O4)CC3)nc(N)c2cc1OC` (configuration not stated) the Reduction was 22%.
In the case of `COc1cc2nc(N3CCN(C(=O)C4COc5ccccc5O4)C(C)C3)nc(N)c2cc1OC` (configuration not stated), the Reduction is reported as 13%.
Compound `COc1cc2nc(N3CCN(C(=O)C4(C)COc5ccccc5O4)CC3)nc(N)c2cc1OC` (configuration not stated) has a Reduction of 9%.
In the case of `COc1cc2nc(N3CCN(C(=O)C4COc5cc(C)c(C)cc5O4)CC3)nc(N)c2cc1OC` (configuration not stated), the Reduction is reported as 20%.
`COc1cc2nc(N3CCN(C(=O)C4COc5cccc(C(C)C)c5O4)CC3)nc(N)c2cc1OC` (configuration not stated) gave a Reduction of 3%.
With `COc1cc2nc(N3CCN(C(=O)C4COc5cccc(OC)c5O4)CC3)nc(N)c2cc1OC` (configuration not stated) the Reduction was 13%.
`COc1cc2nc(N3CCN(C(=O)C4COc5cc(Cl)c(Cl)cc5O4)CC3)nc(N)c2cc1OC` (configuration not stated) showed a Reduction of 9%.
`COc1cc2nc(N3CCN(C(=O)c4ccco4)CC3)nc(N)c2cc1OC` [PRAZOSIN] showed a Reduction of 29%.
Compound `COc1cc2nc(N3CCN(C(=O)C4COc5ccc(S(=O)(=O)N(C)C)cc5O4)CC3)nc(N)c2cc1OC` (configuration not stated) has a Reduction of 8%.
`COc1cc2nc(N3CCN(C(=O)C4COc5ccc(C(C)=O)cc5O4)CC3)nc(N)c2cc1OC` (configuration not stated) gave a Reduction of 24%.
`COc1ccc2c(c1)OCC(C(=O)N1CCN(c3nc(N)c4cc(OC)c(OC)cc4n3)CC1)O2` (configuration not stated) gave a Reduction of 23%.
Compound `COc1cc2nc(N3CCN(C(=O)C4COc5cc(Cl)ccc5O4)CC3)nc(N)c2cc1OC` (configuration not stated) has a Reduction of 23%.

What follows are compounds tested against T2, Adrenergic receptor alpha-2 (Homo sapiens) (UniProt P08913+P18825+P18089) (assay: not given). Settings: Oryctolagus cuniculus; Pulmonary artery.
`COc1cc2nc(N3CCN(C(=O)C4COc5cccc(C)c5O4)CC3)nc(N)c2cc1OC` (configuration not stated) was tested, and the EC40 was “inactive”.
With `COc1cc2nc(N3CCN(C(=O)C4COc5cccc(C(C)C)c5O4)CC3)nc(N)c2cc1OC` (configuration not stated) the EC40 was “inactive”.

Each compound was assayed against T3, Adrenergic receptor alpha-1 (Rattus norvegicus, UniProt P15823+P23944+P43140) (assay: Compound was tested for its binding affinity for alpha-1 adrenergic receptor site by displacement of [3H]prazosin at 0.15 nM concentration). Settings: not given.
T3 sequence (P15823 whole entry): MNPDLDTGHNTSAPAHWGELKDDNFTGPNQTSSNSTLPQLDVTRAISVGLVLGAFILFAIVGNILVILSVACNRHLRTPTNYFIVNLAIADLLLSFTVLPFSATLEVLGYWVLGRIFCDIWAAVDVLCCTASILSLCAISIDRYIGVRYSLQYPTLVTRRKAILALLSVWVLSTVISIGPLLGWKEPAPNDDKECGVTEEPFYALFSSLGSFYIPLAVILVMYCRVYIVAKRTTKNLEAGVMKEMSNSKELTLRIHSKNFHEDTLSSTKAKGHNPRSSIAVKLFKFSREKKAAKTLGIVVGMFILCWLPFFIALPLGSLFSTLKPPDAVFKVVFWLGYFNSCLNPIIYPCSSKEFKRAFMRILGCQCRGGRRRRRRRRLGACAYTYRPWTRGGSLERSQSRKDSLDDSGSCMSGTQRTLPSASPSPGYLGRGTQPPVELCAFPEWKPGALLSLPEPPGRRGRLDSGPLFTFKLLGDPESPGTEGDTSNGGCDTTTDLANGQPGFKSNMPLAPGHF
T3 sequence (P23944 whole entry): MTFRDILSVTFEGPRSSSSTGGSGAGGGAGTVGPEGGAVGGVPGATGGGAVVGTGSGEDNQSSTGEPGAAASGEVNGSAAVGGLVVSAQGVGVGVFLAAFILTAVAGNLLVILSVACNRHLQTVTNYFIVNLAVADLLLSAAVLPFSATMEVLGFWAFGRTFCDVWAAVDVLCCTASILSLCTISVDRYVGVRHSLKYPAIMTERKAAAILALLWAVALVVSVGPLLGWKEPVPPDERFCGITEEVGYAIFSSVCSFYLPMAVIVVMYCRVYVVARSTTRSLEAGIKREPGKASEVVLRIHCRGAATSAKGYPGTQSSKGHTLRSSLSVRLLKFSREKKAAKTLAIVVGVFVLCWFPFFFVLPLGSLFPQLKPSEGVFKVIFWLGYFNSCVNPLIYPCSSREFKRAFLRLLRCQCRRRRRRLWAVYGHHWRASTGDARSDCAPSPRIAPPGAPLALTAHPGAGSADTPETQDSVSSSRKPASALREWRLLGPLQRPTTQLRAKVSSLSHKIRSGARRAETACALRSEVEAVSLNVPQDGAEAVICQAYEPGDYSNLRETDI
T3 sequence (P43140 whole entry): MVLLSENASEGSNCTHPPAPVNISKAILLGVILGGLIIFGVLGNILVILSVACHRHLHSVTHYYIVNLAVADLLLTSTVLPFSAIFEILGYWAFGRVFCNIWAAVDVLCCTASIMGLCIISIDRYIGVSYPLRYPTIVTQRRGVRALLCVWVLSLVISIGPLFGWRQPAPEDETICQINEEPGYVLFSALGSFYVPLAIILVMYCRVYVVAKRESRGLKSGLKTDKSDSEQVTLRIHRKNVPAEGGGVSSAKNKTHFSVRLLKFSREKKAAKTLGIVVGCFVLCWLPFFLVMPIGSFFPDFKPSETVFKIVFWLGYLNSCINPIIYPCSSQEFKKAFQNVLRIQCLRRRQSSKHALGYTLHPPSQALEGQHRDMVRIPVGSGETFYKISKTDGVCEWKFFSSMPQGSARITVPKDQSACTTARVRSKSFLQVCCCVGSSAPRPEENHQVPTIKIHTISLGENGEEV
Compound `COc1cc2nc(N3CCN(C(=O)C4(C)COc5ccccc5O4)CC3)nc(N)c2cc1OC` (configuration not stated) has a Ki of 1.5 nM.

The compounds below were run against T1, Adrenergic receptor alpha-1 (Homo sapiens) (assay: Antagonist activity against post junctional alpha-1 adrenergic receptor was measured by Kerbs super fused rabbit pulmonary artery preparations labeled with [3H]- norepinephrine). Settings: Oryctolagus cuniculus, target entry is the homologue from another species.
Format: functional, tissue-based
Procedure, shortened: as §2
`COc1cc2nc(N3CCN(C(=O)C4COc5cccc(C(C)C)c5O4)CC3)nc(N)c2cc1OC` (configuration not stated) was tested, and the EC40 was 130 nM.

What follows are compounds tested against T3, Adrenergic receptor alpha-1 (assay: Compound was tested for its binding affinity for alpha-1 adrenoceptor site by displacement of [3H]-prazosin at 0.15 nM concentration). Settings: not given.
With `COc1ccc2c(c1)OCC(C(=O)N1CCN(c3nc(N)c4cc(OC)c(OC)cc4n3)CC1)O2` (configuration not stated) the Ki was 5.6 nM.

The compounds below were run against T2, Adrenergic receptor alpha-2 (Homo sapiens) (assay: Antagonist activity against prejunctional alpha-2 adrenergic receptor was measured by Kerbs super fused rabbit pulmonary artery preparations labeled with [3H]- norepinephrine; NA means no activity.). Settings: Oryctolagus cuniculus; target entry is the homologue from another species.
Format: functional
Procedure, shortened: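 [3H]-noradrenaline-labelled rabbit pulmonary artery, Krebs-superfused and stimulated transmurally (3 Hz, 0.05 h). Prejunctional action was read as [3H] overflow by liquid scintillation counting and plotted against compound concentration. EC40-pre, the concentration producing a 40% increase in [3H] overflow, was read from the graph. Values are averaged from two experiments, six for some.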
`COc1ccc2c(c1)OCC(C(=O)N1CCN(c3nc(N)c4cc(OC)c(OC)cc4n3)CC1)O2` (configuration not stated) was tested, and the EC40 was “inactive”.

Biological target: T3, Adrenergic receptor alpha-1
Assay: Compound was tested for its binding affinity for alpha-1 adrenergic receptor site by displacement of [3H]prazosin at 0.15 nM concentration
Settings: not given
Remark: another data set of the same source
Compound `COc1cc2nc(N3CCN(C(=O)C4COc5cccc(C)c5O4)CC3)nc(N)c2cc1OC` (configuration not stated) has a Ki of 3.7 nM.
Compound `COc1cc2nc(N3CCN(C(=O)C4COc5ccccc5O4)C(C)C3)nc(N)c2cc1OC` (configuration not stated) has a Ki of 6.5 nM.
For `COc1cc2nc(N3CCN(C(=O)C4COc5cc(C)c(C)cc5O4)CC3)nc(N)c2cc1OC` (configuration not stated), the Ki was 7.8 nM.
With `COc1cc2nc(N3CCN(C(=O)C4COc5cccc(C(C)C)c5O4)CC3)nc(N)c2cc1OC` (configuration not stated) the Ki was 6.7 nM.
Compound `COc1cc2nc(N3CCN(C(=O)C4COc5cc(Cl)c(Cl)cc5O4)CC3)nc(N)c2cc1OC` (configuration not stated) has a Ki of 13.3 nM.
Work on `COc1cc2nc(N3CCN(C(=O)C4COc5ccc(S(=O)(=O)N(C)C)cc5O4)CC3)nc(N)c2cc1OC` (configuration not stated) yielded a Ki of 6.5 nM.
`COc1cc2nc(N3CCN(C(=O)C4COc5ccc(C(C)=O)cc5O4)CC3)nc(N)c2cc1OC` (configuration not stated) showed a Ki of 3 nM.
`COc1cc2nc(N3CCN(C(=O)C4COc5cc(Cl)ccc5O4)CC3)nc(N)c2cc1OC` (configuration not stated) was tested, and the Ki was 12.6 nM.

Biological target: T3, Adrenergic receptor alpha-1
Assay: as above
Settings: not given
Remark: another data set of the same source
`COc1cc2nc(N3CCN(C(=O)C4COc5cccc(OC)c5O4)CC3)nc(N)c2cc1OC` (configuration not stated) gave a Ki of 2.4 nM.
